According to ChEMBL document CHEMBL1158370, “New antimalarial and cytotoxic 4-nerolidylcatechol derivatives” (Eur J Med Chem, 2009):
Converted amounts (≈) assume the structure as drawn.

What was measured:
Plasmodium falciparum [1] = test: Antimalarial activity against Plasmodium falciparum K1; assay type: functional, organism-based
In short: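 P. falciparum K1 (multidrug-resistant) cultured with compound at serial dilutions; growth measured as percentage reduction versus untreated controls; IC50 derived by probit analysis. Only compounds active in the preliminary single-concentration screen went on to this step.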

HL-60 = test: Cytotoxicity against human HL60 cells after 72 hrs by MTT assay; assay type: functional, cell-based; conditions: HL-60, 72 h
In short: (§1)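 Human tumour lines were grown in RPMI 1640 with 10% fetal bovine serum and 1% antibiotics at 37 °C under 5% CO2. Plating densities were 0.7 × 10⁵ for HCT-8, 0.6 × 10⁵ for SF-295 and 0.3 × 10⁶ for HL-60. Samples came from a 5 mg/mL DMSO stock and were incubated 72 h. MTT read at 550 nm; growth inhibition relative to […]. Triplicate, two independent experiments.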

HCT-8 = test: Cytotoxicity against human HCT8 cells after 72 hrs by MTT assay; assay type: functional, cell-based; in short: as §1
SF-295 = test: Cytotoxicity against human SF295 cells after 72 hrs by MTT assay; assay type: functional, cell-based; in short: as §1
MDA-MB-435 = test: Cytotoxicity against human MDA-MB-435 cells after 72 hrs by MTT assay; assay type: functional, cell-based
Plasmodium falciparum [2] = test: Antimalarial activity against Plasmodium falciparum K1 at 50 ug/mL; assay type: functional
In short: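 Preliminary screen against P. falciparum K1 at two concentrations, printed as 50 and 2.5 (unit unclear). Parasite growth given as percentage reduction versus untreated controls.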

Oc1ccccc1O [CATECHOL]
IC50 (Plasmodium falciparum [1]): 80600 nM | IC50 (HL-60): 1.08 µg/mL (≈ 9.81 µM) | IC50 (HCT-8; Homo sapiens, HCT-8, 72 h, read-out: IC50): 13.5 µg/mL (≈ 123 µM) | IC50 (SF-295; Homo sapiens, SF-295, 72 h, read-out: IC50): 12.9 µg/mL (≈ 117 µM) | IC50 (MDA-MB-435; Homo sapiens, MDA-MB-435, 72 h, read-out: IC50): > 25 µg/mL

CCN(CC)CCCC(C)Nc1ccnc2cc(Cl)ccc12 (stereo unspecified) [CHLOROQUINE PHOSPHATE]
IC50 (Plasmodium falciparum [1]): 890 nM

C=C[C@@](C)(O)CC/C=C(/C)CCC=C(C)C [NEROLIDIOL]
inhibition at 50 µg/mL (Plasmodium falciparum [2]): 50% | IC50 (HCT-8; hct-8): Not Active | IC50 (SF-295; sf-295): Not Active | IC50 (MDA-MB-435; mda-mb-435): Not Active

C=C[C@H]1CN2CC[C@H]1C[C@H]2[C@H](O)c1ccnc2ccc(OC)cc12 [QUININE]
IC50 (Plasmodium falciparum [1]): 12 nM
